We go through 20 compounds from ChEMBL document CHEMBL3860034, “Development of Potent and Selective S. aureus Sortase A Inhibitors Based on Peptide Macrocycles” (ACS Med Chem Lett, 2016).

*1 amine or outer side, *2 acyl side, *3 side chain or, on linkers, in order; H or OH if unused. Where a SMILES comes first, the peptide text is derived from it. Bridges are numbered along the chain shown (N, C = ends). TBMB = c1c(C[*:1])cc(C[*:3])cc1C[*:2]; mXylylene = c1cc(C[*:1])cc(C[*:2])c1

The test has as its target T1, Sortase A (Staphylococcus aureus, UniProt Q9S446).
T1 sequence (Q9S446 whole entry): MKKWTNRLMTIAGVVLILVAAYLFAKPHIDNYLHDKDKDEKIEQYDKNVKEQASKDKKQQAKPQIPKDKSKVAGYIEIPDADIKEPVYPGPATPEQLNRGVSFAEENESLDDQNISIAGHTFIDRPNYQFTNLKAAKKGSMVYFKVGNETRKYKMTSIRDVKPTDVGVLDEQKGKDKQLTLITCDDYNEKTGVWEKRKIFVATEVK
Briefly: Inhibition of Staphylococcus aureus His6-biotinylated SrtA expressed in Escherichia coli XL1-blue using Dabcyl-LPETG-Edans as substrate assessed as residual activity by fluorescence assay. The method, boiled down:
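(His)6-SrtA26−206 from E. coli XL1-blue, purified by Ni affinity and gel filtration. Enzyme at 2.5 μM incubated with varied peptide concentrations (up to 300 μM). Residual activity measured with 20 μM Dabcyl-LPETG-Edans and 200 μM triglycine in 50 mM Tris-Cl pH 7.4, 150 mM NaCl, 5 mM CaCl2, 0.1% BSA, 37 °C. Fluorescence read at ex 350/em 480 nm. Ki from Supporting Information equations; at least three measurements.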
Broadly, the Ki is a measure of affinity in units of concentration, obtained from inhibition or displacement. Consider `CC[C@H](C)[C@@H]1NC(=O)[C@H](CO)NC(=O)[C@@H](NC(=O)[C@H](C)N)CSCc2cc3cc(c2)CSC[C@H](NC(=O)[C@@H]2CCCN2C(=O)[C@@H]2CCCN2C(=O)[C@H](CC(C)C)NC1=O)C(=O)N[C@@H](CC(N)=O)C(=O)N1CCC[C@H]1C(=O)N1CCC[C@H]1C(=O)N[C@@H](CCC(N)=O)C(=O)N[C@H](C(=O)NCC(N)=O)CSC3`, for which the inhibition constant (Ki) turned out to be 11.1 µM.

Regarding `CC(C)C[C@@H]1NC(=O)[C@H](CCC(N)=O)NC(=O)[C@H](CCCNC(=N)N)NC(=O)[C@H](NC(=O)[C@H](C)N)CSCc2cc3cc(c2)CSC[C@H](C(=O)NCC(N)=O)NC(=O)[C@H](C(C)C)NC(=O)[C@H](Cc2ccc(O)cc2)NC(=O)[C@H](CCC(=O)O)NC(=O)[C@H](C)NC(=O)[C@H](CSC3)NC(=O)[C@@H]2CCCN2C(=O)[C@@H]2CCCN2C1=O`, the inhibitory constant (Ki) was 45.5 µM.

In the case of `CC[C@H](C)[C@@H]1NC(=O)[C@H](CO)NC(=O)[C@@H](NC(=O)[C@H](C)N)CSCc2cc3cc(c2)CSC[C@H](NC(=O)[C@@H]2CCCN2C(=O)[C@@H]2CCCN2C(=O)[C@H](CC(C)C)NC1=O)C(=O)N[C@H](CC(N)=O)C(=O)N1CCC[C@H]1C(=O)N1CCC[C@H]1C(=O)N[C@@H](CCC(N)=O)C(=O)N[C@H](C(=O)NCC(N)=O)CSC3`, the inhibition constant Ki came out at 11.1 µM.

For `CC[C@H](C)[C@@H]1NC(=O)[C@H](C)NC(=O)[C@@H](NC(=O)[C@H](C)N)CSCc2cc3cc(c2)CSC[C@H](NC(=O)[C@@H]2CCCN2C(=O)[C@@H]2CCCN2C(=O)[C@H](CC(C)C)NC1=O)C(=O)N[C@@H](CCC(N)=O)C(=O)N1CCC[C@H]1C(=O)N[C@@H](CCCNC(=N)N)C(=O)N[C@H](C(=O)NCC(N)=O)CSC3`, the inhibition constant (Ki) was found to be 21.5 µM.

For the compound `CC[C@H](C)[C@@H]1NC(=O)[C@H](C)NC(=O)[C@@H](NC(=O)[C@H](C)N)CSCc2cc3cc(c2)CSC[C@H](C(=O)NCC(N)=O)NC(=O)[C@H](CCCNC(=N)N)NC(=O)[C@@H]2CCCN2C(=O)[C@H](CCC(N)=O)NC(=O)[C@H](CSC3)NC(=O)[C@@H]2CCCN2C(=O)[C@@H]2CCCN2C(=O)[C@H](CC(C)C)NC1=O`, the Ki turned out to be 21.5 µM.

For the compound `CC(C)C[C@@H]1NC(=O)[C@H](CCC(N)=O)NC(=O)[C@H](CCCNC(=N)N)NC(=O)[C@@H](NC(=O)[C@H](C)N)CSCc2cc3cc(c2)CSC[C@H](NC(=O)[C@@H]2CCCN2C(=O)[C@@H]2CCCN2C1=O)C(=O)N[C@@H](C)C(=O)N[C@@H](CCC(=O)O)C(=O)N[C@@H](Cc1ccc(O)cc1)C(=O)N[C@@H](C(C)C)C(=O)N[C@H](C(=O)NCC(N)=O)CSC3`, the Ki is 45.5 µM.

As for `CC(C)C[C@@H]1NC(=O)[C@@H](NC(=O)[C@H](C)N)CSCc2cc3cc(c2)CSC[C@H](NC(=O)[C@@H]2CCCN2C(=O)[C@@H]2CCCN2C(=O)[C@H](CC(C)C)NC(=O)[C@H](CCC(N)=O)NC1=O)C(=O)N[C@@H](CO)C(=O)N[C@@H](CO)C(=O)N1CCC[C@H]1C(=O)N[C@H](C(=O)NCC(N)=O)CSC3` (H-ACLQLPPCSSPCG-NH2; linker 2-8-12 via TBMB), the inhibition constant Ki amounted to 11.6 µM.

For `CC[C@H](C)[C@@H]1NC(=O)[C@H](CO)NC(=O)[C@H](CO)NC(=O)[C@@H]2CSCc3cc(cc(c3)CSC[C@@H](C(=O)NCC(N)=O)NC(=O)[C@@H]3CCCN3C(=O)[C@@H]3CCCN3C(=O)[C@H](CC(C)C)NC1=O)CSC[C@H](NC(=O)[C@H](C)N)C(=O)N[C@@H](CCSC)C(=O)N[C@@H](Cc1ccc(O)cc1)C(=O)N[C@@H](CCC(N)=O)C(=O)N[C@@H](C)C(=O)N[C@@H](C)C(=O)N[C@@H](CC(C)C)C(=O)N2` (H-ACMYQAALCSSILPPCG-NH2; linker 2-9-16 via TBMB), the Ki is 9.4 µM.

For the compound `CC(C)C[C@@H]1NC(=O)[C@@H]2CCCN2C(=O)[C@@H](NC(=O)[C@H](C)N)CSCc2cc3cc(c2)CSC[C@H](NC(=O)[C@@H]2CCCN2C(=O)[C@@H]2CCCN2C(=O)[C@H](CC(C)C)NC1=O)C(=O)N[C@@H](C)C(=O)N[C@@H](CC(=O)O)C(=O)N[C@@H](CC(=O)O)C(=O)N[C@H](C(=O)NCC(N)=O)CSC3` (H-ACPLLPPCADDCG-NH2; linker 2-8-12 via TBMB), the Ki amounted to 3 µM.

`CC(C)C[C@@H]1NC(=O)[C@@H]2CCCN2C(=O)[C@@H](NC(=O)[C@H](C)N)CSCc2cc3cc(c2)CSC[C@H](NC(=O)[C@@H]2CCCN2C(=O)[C@@H]2CCCN2C(=O)[C@H](CC(C)C)NC1=O)C(=O)N[C@@H](Cc1cnc[nH]1)C(=O)N[C@@H](CC(C)C)C(=O)N1CCC[C@H]1C(=O)N[C@@H](CCC(N)=O)C(=O)N[C@H](C(=O)NCC(N)=O)CSC3` (H-ACPLLPPCHLPQCG-NH2; linker 2-8-13 via TBMB): the Ki was 9.3 to 13.3 µM.

In the case of `CC(C)C[C@@H]1NC(=O)[C@H](CO)NC(=O)[C@@H]2CSCc3cc(cc(c3)CSC[C@H](NC(=O)[C@H](C)N)C(=O)N3CCC[C@H]3C(=O)N[C@@H](CC(C)C)C(=O)N[C@@H](CC(C)C)C(=O)N3CCC[C@H]3C(=O)N3CCC[C@H]3C(=O)N2)CSC[C@@H](C(=O)NCC(=O)O)NC(=O)[C@H](CC(=O)O)NC1=O` (H-ACPLLPPCSLDCG-OH; linker 2-8-12 via TBMB), the Ki was 1.5 µM.

Consider `CC(C)C[C@@H]1NC(=O)[C@H](CCC(N)=O)NC(=O)[C@@H]2CCCN2C(=O)[C@@H](NC(=O)[C@H](C)N)CSCc2cccc(c2)CSC[C@@H](C(=O)NCC(N)=O)NC(=O)[C@@H]2CCCN2C(=O)[C@@H]2CCCN2C1=O` (H-ACPQLPPCG-NH2; linker 2-8 via mXylylene), for which the inhibition constant Ki stood at 4.9 µM.

With `CC(C)C[C@@H]1NC(=O)[C@@H]2CSCc3cc(cc(c3)CSC[C@H](NC(=O)[C@H](C)N)C(=O)N3CCC[C@H]3C(=O)N[C@@H](CCC(N)=O)C(=O)N[C@@H](CC(C)C)C(=O)N3CCC[C@H]3C(=O)N3CCC[C@H]3C(=O)N2)CSC[C@@H](C(=O)NCC(N)=O)NC(=O)[C@@H]2CCCN2C(=O)[C@H](Cc2ccc(O)cc2)NC1=O` (H-ACPQLPPCLYPCG-NH2; linker 2-8-12 via TBMB), the Ki was 7.4 µM.

As to `CC(C)C[C@@H]1NC(=O)[C@H](CCC(N)=O)NC(=O)[C@@H]2CCCN2C(=O)[C@@H](NC(=O)[C@H](C)N)CSCc2cc3cc(c2)CSC[C@H](NC(=O)[C@@H]2CCCN2C(=O)[C@@H]2CCCN2C1=O)C(=O)N[C@@H](CCCNC(=N)N)C(=O)N[C@@H](C(C)C)C(=O)N[C@@H](CO)C(=O)N[C@H](C(=O)NCC(N)=O)CSC3` (H-ACPQLPPCRVSCG-NH2; linker 2-8-12 via TBMB), the Ki is 4.3 µM.

For the compound `CC[C@H](C)[C@@H]1NC(=O)CNC(=O)[C@H](CCC(N)=O)NC(=O)[C@@H](NC(=O)[C@H](C)N)CSCc2cc3cc(c2)CSC[C@H](NC(=O)[C@@H]2CCCN2C(=O)[C@@H]2CCCN2C(=O)[C@H](CC(C)C)NC1=O)C(=O)NCC(=O)N[C@@H](CCCNC(=N)N)C(=O)NCC(=O)NCC(=O)NCC(=O)N[C@H](C(=O)NCC(N)=O)CSC3` (H-ACQGILPPCGRGGGCG-NH2; linker 2-9-15 via TBMB), the Ki stood at 42 µM.

As for `CC[C@H](C)[C@@H]1NC(=O)CNC(=O)[C@H](CCC(N)=O)NC(=O)[C@@H](NC(=O)[C@H](C)N)CSCc2cc3cc(c2)CSC[C@H](NC(=O)[C@@H]2CCCN2C(=O)[C@@H]2CCCN2C(=O)[C@H](CC(C)C)NC1=O)C(=O)NCC(=O)N[C@@H](CCCNC(=N)N)C(=O)NCC(=O)NCC(=O)NCC(=O)NCC(=O)N[C@H](C(=O)NCC(N)=O)CSC3` (H-ACQGILPPCGRGGGGCG-NH2; linker 2-9-16 via TBMB), the Ki is 42 µM.

Consider `CC(C)C[C@@H]1NC(=O)[C@H](CCC(N)=O)NC(=O)[C@@H](NC(=O)[C@H](C)N)CSCc2cc3cc(c2)CSC[C@H](NC(=O)[C@@H]2CCCN2C(=O)[C@@H]2CCCN2C(=O)[C@H](CC(C)C)NC1=O)C(=O)N1CCC[C@H]1C(=O)N[C@@H](Cc1ccccc1)C(=O)N[C@@H](CC(N)=O)C(=O)N[C@H](C(=O)NCC(N)=O)CSC3` (H-ACQLLPPCPFNCG-NH2; linker 2-8-12 via TBMB), for which the Ki was 19.3 µM.

In the case of `CC(C)C[C@@H]1NC(=O)[C@H](CCC(N)=O)NC(=O)[C@H](CCCNC(=N)N)NC(=O)[C@@H](NC(=O)[C@H](C)N)CSCc2cc3cc(c2)CSC[C@H](NC(=O)[C@@H]2CCCN2C(=O)[C@@H]2CCCN2C1=O)C(=O)N[C@@H](CO)C(=O)N[C@@H](Cc1ccccc1)C(=O)N[C@@H](CCC(=O)O)C(=O)N[C@H](C(=O)NCC(N)=O)CSC3` (H-ACRQLPPCSFECG-NH2; linker 2-8-12 via TBMB), the inhibition constant (Ki) came to 11.6 µM.

For the compound `CC(C)C[C@@H]1NC(=O)[C@H]([C@@H](C)O)NC(=O)[C@@H](NC(=O)[C@H](C)N)CSCc2cc3cc(c2)CSC[C@H](NC(=O)[C@@H]2CCCN2C(=O)[C@@H]2CCCN2C(=O)[C@H](CC(C)C)NC1=O)C(=O)N[C@@H]([C@@H](C)O)C(=O)N1CCC[C@H]1C(=O)N[C@@H](CC(=O)O)C(=O)N[C@@H](CCC(N)=O)C(=O)N[C@H](C(=O)NCC(N)=O)CSC3` (H-ACTLLPPCTPDQCG-NH2; linker 2-8-13 via TBMB), the inhibition constant Ki is 32.1 µM.

For `CC(C)C[C@@H]1NC(=O)[C@H](CCC(N)=O)NC(=O)[C@@H]2CCCN2C(=O)[C@@H]2CSCc3cc(cc(c3)CSC[C@@H](C(=O)NCC(=O)O)NC(=O)[C@@H]3CCCN3C(=O)[C@@H]3CCCN3C1=O)CSC[C@H](NC(=O)[C@H](C)N)C(=O)N[C@@H]([C@@H](C)O)C(=O)N[C@@H](CO)C(=O)N[C@@H](CCCNC(=N)N)C(=O)N2` (H-ACTSRCPQLPPCG-OH; linker 2-6-12 via TBMB), the Ki was determined as 1.8 µM.
